# In all, about 2,500 compounds went through this assay and about 1,200 (48%) were called active.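 The calls were made as follows: active = mean activation above the low control average plus 3 SD, as set in the primary screen (cut at about 12% in these data); inactive = the rest.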 So high a share suggests a set chosen from earlier hits. The list shows a part of the results.
# Target: Troponin I, cardiac muscle (Homo sapiens) + Troponin T, cardiac muscle (Homo sapiens) + Troponin C, slow skeletal and cardiac muscles (Homo sapiens) (UniProt P19429+P45379+P63316)
# Experiment: calcium sensitizers of cardiac thin filaments – biochemical, IANBD-TnC fluorescence, triplicate, confirmation (AID 504383);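 also: 0% = DMSO at 0.472 mM calcium and 100% = DMSO at 2.9 mM calcium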
# Conditions: IANBD-labeled cardiac RTF, Ca2+ sensitivity fluorescence; at 7.2 µM; hits give high values; scaled from EC20 to saturating calcium; tested at EC20 calcium, 0.472 mM
# In short: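 Assay system: labelled regulated thin filament protein complex; schedule: 15 min compound incubation with filaments at 25 °C; benchmarks: low control EC20 calcium, high control EC100 calcium; reagent: Ca2+ 0.472 mM, EC20 level; doses: one dose, 7.2 µM nominal; evaluation: fluorescence gain scaled between EC20 and EC100 calcium controls; signal: filament fluorescence intensity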
row,Structure (SMILES),activation
1,Cc1ccc(NC(=O)C(OC(=O)c2ccc(F)cc2)c2ccccc2)cc1Cl (centres undefined),8.32% (inactive)
2,C/C(=N\NC(=O)c1cc2c(s1)CCC(C)C2)c1ccc[nH]1 (centres undefined),5.66% (inactive)
3,Cc1cc(C=C2C(=O)c3ccccc3C2=O)c(C)n1-c1ccccc1,94.4% (active)
4,CCC12CN3CCN(CC(C3)/C1=N\NC(=O)Nc1ccccc1)C2,4.76% (inactive)
5,COc1cc(C(=O)NCc2nnc(SCC(=O)Nc3ccc4c(c3)OCO4)o2)cc(OC)c1OC,165% (active)
6,Cn1c(O)c(/C=N/NC(=O)c2cc3ccccc3cc2O)c2ccccc21,228% (active)
7,Cc1cccc(-n2c(C)cc(C=C3C(=O)c4ccccc4C3=O)c2C)c1,1.06% (inactive)
8,CC1(C)CC2(CCCN(C(=S)Nc3ccccc3)C2)CCO1 (centres undefined),17.2% (active)
9,O=C(O)c1ccccc1/C=N/NC(=S)NC1CCCCC1,5.68% (inactive)
10,CCOc1ccc(Cn2nnc(C(=O)NCCc3ccccc3)c2N)cc1,821% (active)
11,CN(C)c1ccc(/C=C2\C(=N)N3N=C(CC(=O)N4CCCCC4)SC3=NC2=O)cc1,41.6% (active)
12,COC(=O)c1cc(NC(=O)c2ccccc2)c(=O)oc1/C=C/Nc1ccc(Oc2ccccc2)cc1,47.1% (active)
13,N#Cc1c(NCCCO)nc(-c2ccccc2)c2c1CCCC2,16.7% (active)
14,O=[n+]1c2c(n([O-])c3cc(F)c(N4CCCC4)cc31)CCC2,92% (active)
15,CCCn1c(=O)c(C(=O)NNC(=O)c2ccccc2[N+](=O)[O-])c(O)c2ccccc21,18.9% (active)
16,C=CCN1C(=O)/C(=C\C=C2\N(C)c3ccccc3C2(C)C)SC1=S,3.44% (inactive)
17,Cn1nc(C(F)(F)F)c(-c2ccc(Br)cc2)c1NC(=O)c1ccco1,6.3% (inactive)

row,Structure (SMILES),activation
1,Cn1c(NC(=O)C[n+]2cc(-c3ccc(Cl)cc3)n3c2CCC3)cc(=O)n(C)c1=O,5.8% (inactive)
2,c1ccc(-c2nc(-c3ccco3)n3ccccc23)cc1,1.15% (inactive)
3,Nc1ccc2c(c1)C/C(=C/c1ccco1)C2=O,22% (active)
4,O=C(Nc1ccc(Cl)cn1)C1CCN(S(=O)(=O)c2cccs2)CC1,242% (active)
5,CC1(C)CC(=O)C(C=Nc2ccc(C(=O)c3ccccc3)cc2N=CC2=C(O)CC(C)(C)CC2=O)=C(O)C1,5.75% (inactive)
6,O=C(OCCN1C(=O)c2cccc3c(N4CCOCC4)ccc(c23)C1=O)c1ccc(Cl)cc1,25.9% (active)
7,O=C(O)c1ccccc1-c1ccc(/C=C/c2cc(C(F)(F)F)[nH]c(=O)n2)o1,8.85% (inactive)
8,c1ccc2[nH]c3cc4ncnc4cc3nc2c1,27.5% (active)
9,O=[N+]([O-])c1ccc(C2=NN(c3ccccc3)C(c3ccco3)C2)cc1 (centres undefined),1.19% (inactive)
10,Cc1cc(N2CCCC2)ccc1/C=C1\NC(=S)N(C)C1=O,11.3% (inactive)
11,COc1ccccc1C(=O)Nc1nnn(C)n1,10% (inactive)
12,COc1ccc(Cl)cc1-c1nc(SCC(=O)NC(C)C)n[nH]1,8.01% (inactive)
13,O=C(c1ccc2c(=O)n3c(nc2c1)CCCCC3)N1CCN(c2cccc(Cl)c2)CC1,0.38% (inactive)
14,COc1ccc(S(=O)(=O)Nc2cc(C)on2)cc1,57.2% (active)
15,N=C1/C(=C\c2coc3ccc(O)cc3c2=O)C(=O)N=C2SC=CN12,5.99% (inactive)
16,CCN(C(=O)CSc1nnc(COc2ccccc2F)n1N)c1c(N)n(Cc2ccccc2)c(=O)[nH]c1=O,1020% (active)
17,CCC(=Cc1ccccc1OC)c1ccncc1,17.2% (active)
